Consider 18 compounds from ChEMBL document CHEMBL1133084, “Synthesis of novel 3,7-substituted-2-(3',4'-dihydroxyphenyl)flavones with improved antioxidant activity” (J Med Chem, 2000).

Experiment [1] is described as follows: Antioxidant activity was determined using trolox equivalent antioxidant capacity assay. The format is functional. Summed up:
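ABTS (1.23 mg/mL) and ABAP (3.96 mg/mL) in 50 mM phosphate buffer pH 7.4 heated 70 °C for 20 min to generate ABTS radical. Test compound (stock in N2-purged DMSO:water 1:1; final DMSO ≤0.25%) incubated with ABTS•+ solution 5 min at 37 °C. Absorbance read at 734 nm. Trolox calibration 0–20 μM; TEAC = mM trolox equivalent to 1 mM compound.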

Experiment [2] is filed under the species Rattus norvegicus. The experiment in a line: Inhibitory effect on the oxidative degradation of membrane lipids (lipid peroxidation assay) in microsomes of rat. Format: functional. Summed up: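 Liver microsomes from male Wistar rats (200–220 g), washed in 50 mM Tris-HCl pH 7.4 and heat-inactivated at 100 °C ≥2 min, then diluted to 1.5 mg/mL. Peroxidation started with 10 μM FeSO4; final DMSO ≤2.5%. TBA-reactive substances sampled at 0–60 min and absorbance read at 535-600 nm after heating. IC50 interpolated from % inhibition at several concentrations; mean ± SEM, n = 3-5.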

In the case of `O=C(O)COc1c(-c2ccc(O)c(O)c2)oc2ccccc2c1=O`, the Activity in experiment [1] was 7.6 mM. Further, half-maximal inhibition in experiment [2] (IC50) required 6.5 µM.

Turning to `COc1ccc2c(=O)cc(-c3ccc(O)c(O)c3)oc2c1`, in experiment [1], the Activity was 3.3 mM. In experiment [2], the IC50 amounted to 2.5 µM.

Turning to `O=c1cc(-c2ccc(O)c(O)c2)oc2cc(O)ccc12`, the Activity in experiment [1] was 4.3 mM. Moreover, in experiment [2], half-maximal inhibition (IC50) was put at 11 µM.

In the case of `CN(C)CCCOc1c(-c2ccc(O)c(O)c2)oc2ccccc2c1=O`, in experiment [1], the Activity worked out at 3.4 mM. Also, in experiment [2], the midpoint of inhibition, the IC50, lay at 1 µM.

Regarding `COc1c(-c2ccc(O)c(O)c2)oc2ccccc2c1=O`, the Activity in experiment [1] was found to be 4.4 mM. Besides, it took 1.3 µM to reach half-maximal inhibition in experiment [2] (IC50).

With `C[N+](C)(C)CCCCCCCCOc1c(-c2ccc(O)c(O)c2)oc2ccccc2c1=O`, in experiment [1], the Activity stood at 3.3 mM. Further, inhibition in experiment [2] was half-maximal at 1 µM (IC50).

With `O=c1cc(-c2ccc(O)c(O)c2)oc2cc(OCCO)ccc12`, the Activity in experiment [1] came to 4.3 mM. This compound also showed an IC50 in experiment [2] of 16.4 µM.

In the case of `O=c1c(OCCO)c(-c2ccc(O)c(O)c2)oc2ccccc12`, the Activity in experiment [1] was 4.4 mM. In experiment [2], this compound displayed an IC50 of 0.6 µM.

As for `C[N+](C)(C)CCCOc1c(-c2ccc(O)c(O)c2)oc2cc(O)ccc2c1=O`, in experiment [1], the Activity stood at 5.1 mM. The compound further displayed an IC50 in experiment [2] of 3.8 µM.

In the case of `O=c1c(O)c(-c2ccc(O)c(O)c2)oc2ccccc12`, the Activity in experiment [1] stood at 4.5 mM. The compound further had an IC50 in experiment [2] of 1.8 µM.

On to `O=c1c(O)c(-c2ccc(O)c(O)c2)oc2cc(O)ccc12` [FISETIN], for which the Activity in experiment [1] is 5.6 mM. In experiment [2], this compound came in with an IC50 of 0.2 µM.

On to `O=c1c(O)c(-c2ccc(O)c(O)c2)oc2cc(OCCO)ccc12`, for which, in experiment [1], the Activity is 4.9 mM. The compound further came in with an IC50 in experiment [2] of 13.8 µM.

Take `C[N+](C)(C)CCCOc1c(-c2ccc(O)c(O)c2)oc2ccccc2c1=O`: the Activity in experiment [1] was determined as 4.2 mM. In addition, half-maximal inhibition in experiment [2] (IC50) required 1.2 µM.

On to `C[N+](C)(C)CCCOc1ccc2c(=O)cc(-c3ccc(O)c(O)c3)oc2c1`, for which the Activity in experiment [1] was determined as 1.9 mM. Inhibition in experiment [2] was half-maximal at 37.3 µM (IC50).

On to `CN(C)CCCOc1ccc2c(=O)cc(-c3ccc(O)c(O)c3)oc2c1`, for which the Activity in experiment [1] is 2.9 mM. This compound also gave an IC50 in experiment [2] of 8.1 µM.

As for `COc1c(-c2ccc(O)c(O)c2)oc2cc(O)ccc2c1=O`, in experiment [1], the Activity is 5.9 mM. This compound displayed an IC50 in experiment [2] of 1.6 µM.

As for `C[N+](C)(C)CCCCCCOc1c(-c2ccc(O)c(O)c2)oc2ccccc2c1=O`, the Activity in experiment [1] came out at 4.3 mM. The IC50 in experiment [2] is 1.4 µM.

With `O=c1c(OCCO)c(-c2ccc(O)c(O)c2)oc2cc(O)ccc12`, the Activity in experiment [1] stood at 3.4 mM. This compound gave an IC50 in experiment [2] of 21.7 µM.
